Measurements gathered from unrelated publications.
Target: Ephrin type-B receptor 1 (EPHB1, Homo sapiens, UniProt P54762)

CC(C)CC(=O)N1CCc2nc(-c3ccc(Br)cc3)nc(N(C)Cc3ccccc3)c2C1  remaining binding (cell-free assay; competition with immobilised ligand; 0.1 µM): 100%
FC(F)c1nc2ccccc2n1-c1nc(N2CCOCC2)nc(N2CCOCC2)n1  remaining activity (enzyme activity; inhibitor; 10 µM): 96%
O=C(NCc1ncc(C(F)(F)F)cc1Cl)c1ccc2c(c1)C1(CCS(=O)(=O)CC1)[C@@H](C1CC1)N2S(=O)(=O)c1ccc(F)cc1  remaining binding (cell-free assay; competition with immobilised ligand; 1 µM): 100%
COc1cc(-c2cc(-c3ccc(N4CCNCC4)cc3)cnc2C)cc(OC)c1OC  inhibition (enzyme activity; inhibitor; 1 µM): 6%
COc1cc2ncnc(Nc3ccc(Oc4ccccc4)cc3C)c2cc1OC  inhibition (enzyme activity; inhibitor; 1 µM): 6%
Oc1cccc(-c2nc(N3CCOCC3)c3oc4ncccc4c3n2)c1  remaining activity (enzyme activity; inhibitor; 10 µM): 131%
CCCOc1ccc(OC)c(F)c1C(=O)c1ccc(C(=O)N[C@@H]2CNC[C@H]2NC(=O)c2ccc3[nH]ncc3c2)cc1  remaining activity (enzyme activity; inhibitor; 10 µM): 42%
COc1cc(Nc2cnc(C#N)c(O[C@H](C)CN(C)C)n2)ncc1-c1cnn(C)c1  remaining activity (enzyme activity; inhibitor; radiometric; 10 µM): 71%
COc1cc(Cl)c(C(=O)N[C@@H](CN[C@H]2CC[C@@H](N)CC2)Cc2ccc(C#N)cc2)cc1-c1ccc(CN[C@H](C)c2ccc(C)cc2)o1  remaining activity (enzyme activity; inhibitor; 1 µM): 122%
COc1cc(Nc2c(C#N)cnc3cc(OCCCN4CCN(C)CC4)c(OC)cc23)c(Cl)cc1Cl  remaining signal (cell-free assay; 0.5 µM): 11.8%
CNCc1ccccc1-c1csc([C@@H](C)Nc2nc(C)nc3cc(OC)c(OC)cc23)c1  remaining binding (cell-free assay; competition with immobilised ligand; 1 µM): 100%
Clc1ccc(Nc2nnc(Cc3ccncc3)c3ccccc23)cc1  remaining signal (cell-free assay; 0.5 µM): 107%
CCC(=N\O)/C(C)=C/c1ccc(F)cc1  remaining binding (cell-free assay; competition with immobilised ligand; 1 µM): 100%
O=C(Nc1cnn(-c2csc(C(=O)NC3COC3)c2)c1)Nc1c(F)cccc1Cl  remaining activity (enzyme activity; inhibitor; 5 µM): 96.1%
Cc1noc([C@H]2C[C@@H](c3ccc(C(F)(F)F)cc3)CN(C(=O)N3CCS(=O)(=O)C3)C2)n1  remaining binding (cell-free assay; competition with immobilised ligand; 1 µM): 100%
Cc1sc(C(=O)NC2COC2)cc1-n1cc(NC(=O)Nc2c(F)cccc2Cl)cn1  remaining activity (enzyme activity; inhibitor; 10 µM): 100%
O=C(Nc1ccc(Oc2ccc(F)cc2)cc1)N1CCc2ncccc2[C@H]1c1ccc(F)cc1  remaining binding (cell-free assay; competition with immobilised ligand; 1 µM): 100%
Cc1cnc(NC2CCOCC2)nc1-n1cnc(C(=O)NC(CN)c2cc(F)cc(Cl)c2)c1 (stereo not shown)  remaining activity (enzyme activity; inhibitor; radiometric; 1 µM): 125%
CCN(CC)CCNC(=O)c1c(C)[nH]c(/C=C2\C(=O)Nc3ccc(F)cc32)c1C  inhibition (enzyme activity; inhibitor; 0.3 µM): 34%
C=CC(=O)Nc1cc(Nc2nccc(Nc3cc(Cl)c(F)cc3C(C)(C)O)n2)c(OC)cc1N1CC[C@@H](N(C)C)C1  inhibition (enzyme activity; inhibitor; 1 µM): 24%
O=C(NS(=O)(=O)c1ccc(NCC2CCOCC2)c([N+](=O)[O-])c1)c1ccc(N2CCN(Cc3ccc(C(F)(F)F)cc3-c3ccc(Cl)cc3)CC2)cc1Oc1cnc2[nH]ccc2c1  remaining binding (cell-free assay; competition with immobilised ligand; 1 µM): 100%
CNC(=O)c1cc(Oc2ccc(NC(=O)Nc3ccc(Cl)c(C(F)(F)F)c3)cc2)ccn1  remaining signal (cell-free assay; 0.5 µM): 102%
Cc1ccc(Nc2nccc(N(C)c3ccc4c(C)n(C)nc4c3)n2)cc1S(N)(=O)=O  inhibition (enzyme activity; inhibitor; 10 µM): 63%
O=C1Nc2ccc(Cl)cc2C1=Cc1cc(Cl)c(O)c(Cl)c1  remaining signal (cell-free assay; 0.5 µM): 91%
COc1cc(/C=C/C(=O)CC(=O)/C=C/c2ccc(O)c(OC)c2)ccc1O  activity vs control (enzyme activity; inhibitor; 1 µM): 100%
CC(C)(C)c1nc(-c2cccc(NS(=O)(=O)c3c(F)cccc3F)c2F)c(-c2ccnc(N)n2)s1  remaining activity (enzyme activity; inhibitor; radiometric; 1 µM): 94%
O=C(NC[C@@H]1[C@H]2CN(C(=O)OCc3cc(C(F)(F)F)cc(C(F)(F)F)c3)C[C@@H]12)c1ccc2[nH]nnc2c1  remaining binding (cell-free assay; competition with immobilised ligand; 1 µM): 100%
CCCS(=O)(=O)Nc1ccc(F)c(C(=O)c2c[nH]c3ncc(-c4ccc(Cl)cc4)cc23)c1F  inhibition (enzyme activity; inhibitor; 1 µM): < 10%
